# Laboratory results from article PMC10984326 (Chemistry & biodiversity, 2023).
# Legend:
# A375 cells [1] = assay: Wound-healing; assay type: cell-based, human; conditions: for Inhibition of migration of A375 cells: after 20, 48 and 54 h, 7b 3.5 μM, 7c 4.3 μM
# A375 cells [2] = assay: Flow cytometry analysis of cell cycle; assay type: cell-based, human; conditions: for Cell cycle arrest: 5 x IC50; for Sub-G1 DNA content relative to control: 72 h, 5 x IC50 (7b 17.5 μM, 7c 21.5 μM), vs 0.2% DMSO
# [3] = system: Human primary dermal fibroblasts; assay: MTT cell viability assay, non-cancerous fibroblasts; assay type: cell-based; conditions: IC50 of cancer cells compared with IC50 of human fibroblasts
# In short: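 Primary dermal fibroblasts were grown in fibroblast basal medium with low-serum growth supplement at 37°C, 5% CO2. Cells were seeded at 2×10^3/well, and after 24 h were exposed for 72 h to test compound (DMSO solution, up to 10 μM) or 0.1% DMSO. MTT was added for 4 h and the formazan dissolved in DMSO, with absorbance at 540 nm. IC50 came from non-linear regression, and SI from comparing A375 and 35404 IC50s with fibroblast IC50.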
# 35404 cells = assay: MTT cell viability assay, patient-derived melanoma metastasized to brain; assay type: cell-based, human; conditions: read-out: Antiproliferative activity (IC50, μM) 35404 cells, 72 h treatment, up to 10 μM, mean±SD (n=4), IN = inactive
IC50 (35404 cells) [µM],Structure (SMILES),"Wound surface area (A375 cells [1]; 4 h of treatment, 3.5 μM (IC50), 0 h = 100%, control 76%) [%]",Inhibition of migration of A375 cells (A375 cells [1]),Cell cycle arrest (A375 cells [2]; 24 h),"DNA fragmentation (sub-G1 DNA) (A375 cells [2]; 24 h, 5 x IC50 (17.5 μM))",Cell cycle arrest (A375 cells [2]; 48 h and 72 h),Sub-G1 DNA content relative to control (A375 cells [2]),SI (selectivity index) [3]
–,"Cc1cc(C(=O)/C(=C\c2cccc(F)c2)c2cccc(F)c2)c(C(=O)N2CCCCC2)c(=O)[nH]1 [Compound 7b, (Z)-4-(2,3-bis(3-fluorophenyl)acryloyl)-6-methyl-3-(piperidine-1-carbonyl)pyridin-2(1H)-one]",93,statistically significant inhibition of migration,transient G2 and/or M phase arrest,Statistically significant DNA fragmentation,substantial G1 arrest,statistically significant increases,–
–,"COc1ccc(/C=C(\C(=O)c2cc(C)[nH]c(=O)c2C(=O)N2CCCCC2)c2ccc(OC)c(C)c2)cc1C [Compound 7c, (Z)-4-(2,3-bis(4-methoxy-3-methylphenyl)acryloyl)-6-methyl-3-(piperidine-1-carbonyl)pyridin-2(1H)-one]",–,statistically significant inhibition of migration,–,–,substantial G1 arrest,statistically significant increases,>2
0.4 ± 0.2,"Cc1cc(C(=O)/C(=C\c2ccc(C)c(Cl)c2)c2ccc(C)c(Cl)c2)c(C(=O)N2CCCCC2)c(=O)[nH]1 [Compound 7g, (Z)-4-(2,3-bis(3-chloro-4-methylphenyl)acryloyl)-6-methyl-3-(piperidine-1-carbonyl)pyridin-2(1H)-one]",–,–,–,–,–,–,>20
